From ChEMBL document CHEMBL1147162, “Synthesis, pharmacological evaluation and electrochemical studies of novel 6-nitro-3,4-methylenedioxyphenyl-N-acylhydrazone derivatives: Discovery of LASSBio-881, a new ligand of cannabinoid receptors” (2007)
The source made the active and inactive calls.

Key:
[1] = tested on: Rattus norvegicus; assay: Antiinflammatory activity against carrageenan-induced paw edema in Wistar rat at 300 umol/kg, po after 3 hrs; assay type: functional
Procedure, shortened: (§1)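 Fasted Wistar rats of both sexes (150–200 g) were dosed orally at 300 µmol/kg in 5% arabic gum in saline. One hour later they were injected subplantar with 0.1 mg/paw carrageenan, with saline in the contralateral paw. Paw volume was read by plethysmometer 3 h later as the difference between the paws. Results are % inhibition vs vehicle; ID50 is also given.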

[2] = tested on: Mus musculus; assay: Antihyperalgesic effect against formalin-induced pain in mouse at 100 umol/kg, po assessed as licking activity in inflammatory phase; assay type: functional
Procedure, shortened: (§2)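 Mice injected subplantar in one hind paw with 20 µL 2.5% formalin; compounds given orally at 100 µmol/kg in 5% arabic gum 60 min before. Time spent licking or biting the injected paw was recorded, with the neurogenic phase at 0–5 min and the inflammatory phase at 15–30 min. Percent inhibition is vs vehicle (ANOVA/Dunnett).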

[3] = tested on: Mus musculus; assay: Antiinflammatory activity against TPA-induced ear edema in Swiss mouse at 300 umol/kg, po after 6 hrs; assay type: functional
Procedure, shortened: (§3)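 Fasted Swiss mice received an oral dose of 300 µmol/kg (5% arabic gum suspension) 1 h before topical challenge on the right ear (20 µl acetone): AA 500 µg/ear or TPA 2 µg/ear. The left ear got acetone. Ears were weighed from 7 mm punches 1 h after AA or 6 h after TPA. Inhibition = (C−T)/C×100 vs vehicle.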

[4] = tested on: Rattus norvegicus; assay: Antiinflammatory activity against carrageenan-induced paw edema in Wistar rat; assay type: functional; conditions: read-out: ID50 (the source's name); procedure, shortened: as §1
[5] = tested on: Mus musculus; assay: Antihyperalgesic effect against formalin-induced pain in mouse at 100 umol/kg, po assessed as licking activity in neurogenic phase; assay type: functional; procedure, shortened: as §2
[6] = tested on: Mus musculus; assay: Antiinflammatory activity against AA-induced ear edema in Swiss mouse at 300 umol/kg, po after 1 hr; assay type: functional; procedure, shortened: as §3
[7] = Antioxidant activity assessed as hydroxyl radical degradation at 0.5 mM; assay type: functional
Procedure, shortened: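 2-Deoxy-D-ribose (10 mM) was incubated with Hepes pH 7.2 (10 mM), compound in DMSO (0.5 mM) and H2O2 (1 mM) for 1 h at 37 °C, started with Fe(NH4)2(SO4)2 10 µM. Results are % degradation vs vehicle.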

[8] = tested on: Radical scavenging activity; assay: Antioxidant activity assessed as DPPH radical scavenging activity at 0.1 mM; assay type: functional
[9] = tested on: T-cell; assay: Induction of anti CD3-stimulated T-lymphocyte apoptosis after 48 hrs; assay type: functional
Procedure, shortened: (§4)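 Nylon wool-enriched mouse splenic T cells (10^6/mL, DMEM + 1% nutridoma) were stimulated with anti-CD3 (145.2C11) plus PMA, with or without compound at 10 µM, for 48 h at 37 °C in 7% CO2. They were stained with FITC-annexin V (apoptosis) and 7-AAD (necrosis) and analysed by flow cytometry. Runs were in triplicate with at least 3 experiments.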

[10] = tested on: T-cell; assay: Induction of anti CD3-stimulated T-lymphocyte necrosis after 48 hrs; assay type: functional; procedure, shortened: as §4
[11] = tested on: Lymphocyte; assay: Inhibition of lymphocyte proliferation; assay type: functional, cell-based
Procedure, shortened: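 Nylon wool-enriched splenic T cells in supplemented DMEM + 1% nutridoma were cultured in triplicate with soluble anti-CD3 (2% v/v 145.2C11) and PMA 0.5 ng/mL plus compound for 3 days at 37 °C in 7% CO2. [3H]thymidine (1.0 µCi/well) was added for the last 18 h and incorporation counted; at least 3 experiments.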

[12] = tested on: Mus musculus; assay: Antinociceptive activity in Swiss mouse at 100 umol/kg, po assessed as increase in latency time; assay type: functional, organism-based
Procedure, shortened: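 Hot plate held at 55 ± 1 °C. Swiss mice of both sexes (18–25 g), fasted 8 h, were given 100 µmol/kg orally. Latency to first paw licking or jumping was read at 0, 30, 60, 90 and 120 min, with a 25 s cut-off. Morphine 39.5 µmol/kg was the positive control; n = 7–10.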

[13] = target: Cannabinoid receptor 1 (Mus musculus) (UniProt P47746); assay: Displacement of [3H]SR141716A from CB1 cannabinoid receptor in Swiss mouse brain homogenate; assay type: tissue-based
Procedure, shortened: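 Swiss mouse (30–40 g) whole-brain membranes, 160 µg protein, were incubated with 10 nM [3H]SR141716A plus PMSF (FAAH inhibitor) in Tris/EDTA/MgCl2 buffer with fatty acid-free BSA, pH 7.4, for 1 h at 30 °C. Nonspecific binding was set with 100 µM AM281. Samples were filtered on PEI-treated filters and counted by scintillation; n = 5 animals.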

[14] = Antioxidant activity assessed as superoxide degradation at 0.25 mM; assay type: functional
Procedure, shortened: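 The reaction was started with xanthine oxidase (~0.2 U/mL). Cytochrome c reduction was read spectrophotometrically at the Soret band as ΔA/min; % degradation is relative to vehicle.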

Sequence of Cannabinoid receptor 1 (Mus musculus) (P47746 whole entry): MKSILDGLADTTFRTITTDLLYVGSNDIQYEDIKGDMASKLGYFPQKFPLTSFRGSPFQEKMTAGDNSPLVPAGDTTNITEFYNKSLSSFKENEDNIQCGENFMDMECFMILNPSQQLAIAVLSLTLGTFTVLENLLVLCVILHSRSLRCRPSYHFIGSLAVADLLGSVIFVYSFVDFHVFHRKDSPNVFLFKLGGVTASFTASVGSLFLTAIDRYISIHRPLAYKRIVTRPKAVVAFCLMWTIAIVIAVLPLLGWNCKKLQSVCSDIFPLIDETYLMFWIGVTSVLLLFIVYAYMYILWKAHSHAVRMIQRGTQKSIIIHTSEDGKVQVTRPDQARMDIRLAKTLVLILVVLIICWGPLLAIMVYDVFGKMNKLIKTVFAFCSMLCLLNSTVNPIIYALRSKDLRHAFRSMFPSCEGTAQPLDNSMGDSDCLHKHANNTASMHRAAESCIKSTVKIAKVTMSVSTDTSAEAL

SMILES: O=C(N/N=C/c1ccncc1)c1cc2c(cc1[N+](=O)[O-])OCO2
- inhibition in vivo at 300 µmol/kg [1]: 13.3%

SMILES: O=C(N/N=C/c1cccs1)c1ccc2c(c1)OCO2
- inhibition in vivo at 100 µmol/kg [2]: 48.6%
- inhibition in vivo at 300 µmol/kg [1]: 29.7%
- inhibition in vivo at 300 µmol/kg [3]: -10.5%
- ED50 [4]: 14.3 µmol/kg
- inhibition in vivo at 100 µmol/kg [5]: 17.9%
- inhibition in vivo at 300 µmol/kg [6]: -1.6%

SMILES: CC(C)(C)c1cc(/C=N/NC(=O)c2ccc3c(c2)OCO3)cc(C(C)(C)C)c1O
- inhibition in vivo at 100 µmol/kg [2]: 3.1%
- inhibition in vivo at 300 µmol/kg [1]: 36.4%
- inhibition in vivo at 300 µmol/kg [3]: -19.6%
- Activity [7]: 85.2%
- ED50 [4]: 96.5 µmol/kg
- Activity [8]: 45.7%
- inhibition in vivo at 100 µmol/kg [5]: 4.1%
- inhibition in vivo at 300 µmol/kg [6]: 26.7%

SMILES: CC(C)(C)c1cc(/C=N/NC(=O)c2cc3c(cc2[N+](=O)[O-])OCO3)cc(C(C)(C)C)c1O
- Activity [9]: 43.8%
- inhibition in vivo at 100 µmol/kg [2]: 13.4%
- Activity [10]: 0%
- inhibition in vivo at 300 µmol/kg [1]: 31.7%
- inhibition in vivo at 300 µmol/kg [3]: 24.1%
- Activity [11]: Active
- Activity [7]: 84.6%
- ED50 [4]: 195 µmol/kg
- Activity [12]: Active
- Activity [8]: 32%
- inhibition in vivo at 100 µmol/kg [5]: 44.5%
- Activity [13]: 71%
- inhibition in vivo at 300 µmol/kg [6]: 36%
- Activity [14]: -2.9%

SMILES: O=C(N/N=C/c1ccccc1)c1cc2c(cc1[N+](=O)[O-])OCO2
- inhibition in vivo at 100 µmol/kg [2]: 1.5%
- inhibition in vivo at 300 µmol/kg [1]: 3.5%
- Activity [7]: 83.2%
- Activity [8]: 7.49%
- inhibition in vivo at 100 µmol/kg [5]: -21.1%
- Activity [14]: 19.6%

SMILES: O=C(N/N=C/c1ccccn1)c1cc2c(cc1[N+](=O)[O-])OCO2
- inhibition in vivo at 300 µmol/kg [1]: 22.8%

SMILES: O=C(N/N=C/c1ccc[nH]1)c1cc2c(cc1[N+](=O)[O-])OCO2
- inhibition in vivo at 300 µmol/kg [1]: 20.9%

SMILES: CS(=O)(=O)Nc1ccc([N+](=O)[O-])cc1Oc1ccccc1 [NIMESULIDE]
- inhibition in vivo at 100 µmol/kg [2]: 70.3%
- inhibition in vivo at 300 µmol/kg [1]: 57.5%
- inhibition in vivo at 300 µmol/kg [3]: -10.6%
- ED50 [4]: 22.7 µmol/kg
- inhibition in vivo at 100 µmol/kg [5]: 9.3%
- inhibition in vivo at 300 µmol/kg [6]: 100%

SMILES: CCCCC/C=C\C/C=C\C/C=C\C/C=C\CCCC(=O)NCCO [ANANDAMIDE]
- Activity [9]: 50.8%
- Activity [10]: 0.1%

SMILES: O=C(N/N=C/c1ccco1)c1cc2c(cc1[N+](=O)[O-])OCO2
- inhibition in vivo at 300 µmol/kg [1]: 4.1%

SMILES: O=C(N/N=C/c1cccs1)c1cc2c(cc1[N+](=O)[O-])OCO2
- inhibition in vivo at 300 µmol/kg [1]: 3.4%
